Screens from PubChem.
Dyrk1A ADPGlo – blocks rat Dyrk1A kinase activity | actives 0.43% (n = 310,000) | ADP-Glo luminescence, NFATc1 peptide | Q63470 | inhibition, % at 12.5 µM; in the data active = inhibition above about 50%;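 note: plate controls were vehicle with enzyme for no effect and no enzyme for full effect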
Rtt109 HAT inh – blocks Candida albicans Rtt109/Vps75 acetyltransferase activity | purified Rtt109/Vps75, ThioGlo CoA-SH fluorescence, 4 h | inhibition, % at 34.9 µM | actives 0.16% (n = 330,000) | AID 540336;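 active = inhibition of at least 50% in every replicate; inconclusive = best replicate reaches 50% inhibition but some replicates fall short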
Target sequence (Q5AAJ8 whole entry, looked up): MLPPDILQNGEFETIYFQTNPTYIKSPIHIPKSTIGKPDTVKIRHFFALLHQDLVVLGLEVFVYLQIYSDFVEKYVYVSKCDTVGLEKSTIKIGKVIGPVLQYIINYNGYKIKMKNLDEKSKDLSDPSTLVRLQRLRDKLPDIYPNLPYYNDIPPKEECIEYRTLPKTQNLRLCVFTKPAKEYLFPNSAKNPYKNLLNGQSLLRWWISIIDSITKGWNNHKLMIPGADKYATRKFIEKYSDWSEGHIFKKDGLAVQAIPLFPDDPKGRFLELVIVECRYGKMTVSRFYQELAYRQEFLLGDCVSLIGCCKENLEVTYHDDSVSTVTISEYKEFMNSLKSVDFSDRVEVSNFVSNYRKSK
CAL PDZ FP-1 – blocks peptide binding to the human CAL PDZ domain. Q9HD26. purified CAL PDZ, TMR-peptide fluorescence polarization, 1 h. inhibition, % at 24.9 µM. actives 0.92% (n = 300,000);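 active = mean inhibition of at least 30% with at least half of replicates also reaching 30%; inconclusive = no clear call, values can overlap the other calls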;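 note: 0% = DMSO neutral control and 100% = excess unlabeled competitor peptide PRC23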
CAL PDZ FP-2 – human CAL PDZ-peptide interaction inhibition; AID 504414; inhibition, % at 20 µM; purified CAL PDZ, TMR-peptide fluorescence polarization, 1 h; actives 0.02% (n = 330,000);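 active = highest replicate inhibition of at least 40%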;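 note: plate controls were DMSO neutral control wells for no effect and unlabeled competitor peptide control wells for full effect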
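Material – purified CerCALP PDZ construct · Detection – FP readout, S and P plane fluorescence · Measure – percent inhibition from loss of millipolarization · Controls – unlabelled peptide for full inhibition, DMSO wells as neutral · Probe or stimulus – TMR-labelled reporter peptide T*-PRC34 bound in PDZ groove · Times – 1 h at RT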
ALR inh – inhibitors of human sulfhydryl oxidase ALR | P55789 | purified ALR, DTT oxidation, H2O2 HRP-luminol luminescence | inhibition, % (concentration not given with the values) | actives 3.8% (n = 290,000);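 active = mean replicate inhibition above about 79%, with every replicate also reaching it, limit read from the data; inconclusive = only one of the two criteria met; inactive = mean below limit and not every replicate reaching it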
Target sequence (P55789 whole entry, looked up): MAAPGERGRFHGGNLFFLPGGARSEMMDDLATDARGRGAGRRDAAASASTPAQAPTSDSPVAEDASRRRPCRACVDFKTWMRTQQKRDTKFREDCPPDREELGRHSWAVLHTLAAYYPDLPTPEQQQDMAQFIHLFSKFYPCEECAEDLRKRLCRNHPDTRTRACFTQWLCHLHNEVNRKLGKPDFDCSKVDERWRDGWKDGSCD
* hit, by the source's call; i = inactive; ? = inconclusive; . = no result shown. This is a sample that favours compounds with a hit; in the whole collection about 4.3% have one here.

SMILES | Dyrk1A ADPGlo | Rtt109 HAT inh | CAL PDZ FP-1 | CAL PDZ FP-2 | ALR inh
CC(C)(C)c1ccc(N2C(=O)CSC2c2cccnc2)cc1 (stereo not drawn) | 3 | 5 | . | -1 | .
COc1ccc(NC(=O)N2CCCc3ccccc32)cc1 | -1 | 1 | -5 | 0 | -12
Cc1cc(C)c(S(=O)(=O)Nc2ccc(N3CCOCC3)cc2)c(C)c1 | -2 | -6 | -2 | -2 | 86*
N#CCc1ccc(NC(=O)c2ccc(S(=O)(=O)N3CCOCC3)cc2)cc1 | -2 | 0 | 4 | 0 | -3
Cc1ccc(SCCN2CCC(C(C)(C)C)CCC2=O)cc1 (stereo not drawn) | 13 | 6 | -2 | -2 | -1
Cc1ccc(C2c3[nH]c4ccccc4c3C[C@H]3C(=O)N(c4ccccc4C(=O)N4CCC[C@H]4C(=O)O)C(=O)N23)cc1 (stereo partly drawn) | -2 | 19 | 0 | 0 | 98*
COc1cc2c(C(=O)NC3CCCCCC3)cn(C)c(=O)c2cc1OC | 4 | -1 | -3 | -1 | -8
COC(=O)c1[nH]c(=O)c2ccccc2c1O | 8 | 5 | -5 | 0 | 98*
CN=c1scc(-c2ccco2)n1/N=C/c1ccc(O)c(O)c1 | 6 | 4 | -1 | 1 | .
O=C(NCc1ccc2c(c1)OCO2)c1nc(S(=O)(=O)Cc2ccccc2)ncc1Cl | 8 | -5 | -4 | -2 | 99*
CS(=O)(=O)c1ccc(C(=O)NCC2(N3CCOCC3)CCCCC2)cc1 | 5 | 3 | -2 | 0 | -6
Cc1ccc(NCc2ccccc2O)cc1 | -5 | -11 | . | -1 | ?
C/C(=N\NC(=O)c1ccc(O)cc1)c1ccc(NC(=O)Cc2ccccc2)cc1 | 3 | -1 | -3 | -2 | -5
O=C(c1ccco1)N1CCN(Cc2cc(=O)oc3cc(O)ccc23)CC1 | . | i | 48* | -1 | 1
Cc1cc(C)cc(NC(=O)CSc2ncc(S(=O)(=O)c3ccccc3)c(=O)[nH]2)c1 | . | . | . | . | 99*
O=c1cc(NS(=O)(=O)c2ccccc2)nc(SCc2ccc(Cl)cc2)[nH]1 | 3 | 11 | . | -1 | 1
Oc1ccc(C2=NN(c3ccccc3)C(c3ccc(F)cc3)C2)cc1 (stereo not drawn) | 4 | 3 | 3 | 0 | 97*
COc1ccc(N(CN2C(=O)C3CCCCC3C2=O)C(=O)c2ccco2)cc1 (stereo not drawn) | . | . | . | . | -12
Cc1cc(=O)[nH]c(SCC(=O)c2ccc(C(C)C)cc2)n1 | 2 | 3 | 2 | -2 | 98*
Cc1cc(N)c2ccccc2n1 | -2 | -4 | . | 0 | -1
CCN(CC)c1ccc(/C=N/NC(=O)Nc2nonc2N)cc1 | 5 | 10 | 7 | 1 | 99*
CCOC(=O)Nc1nc(C)c(C(=O)c2ccc(Cl)cc2)s1 | 10 | -6 | -4 | . | 1
CN(C)CCSc1nc(N)c2c3c(sc2n1)CN(C)CC3 | 14 | -7 | -2 | 0 | 99*
CC(=O)Nc1ccc(NC(=O)CSc2ncc(C(=O)Nc3ccccc3)c(=O)n2C)cc1 | -6 | 0 | -2 | -3 | 99*
N#Cc1c(SCC(=O)Nc2ccc(C(F)(F)F)cc2)sc2c(O)cc(=O)[nH]c12 | 4 | -1 | -5 | -1 | 95*
SMILES | Dyrk1A ADPGlo | Rtt109 HAT inh | CAL PDZ FP-1 | CAL PDZ FP-2 | ALR inh
CN=c1scc(C)n1/N=C/c1ccc2c(c1)OCO2 | . | 1 | 1 | 1 | 98*
COc1ccc(N2CCN(CCNC(=O)Nc3ccc([N+](=O)[O-])cc3OC)CC2)cc1 | 5 | 2 | -7 | -2 | 89*
O=C(CSc1ncc(-c2ccc(F)cc2)[nH]1)Nc1cccc(O)c1 | 30 | . | -4 | -1 | 99*
CCn1c(C)nc2cc(OC)ccc21 | 3 | -7 | 6 | 0 | -11
Cc1cc2cc(C=C(C#N)C#N)c(Cl)nc2cc1C | 3 | -19 | -2 | -1 | 98*
COc1cc(/C(C)=N\NC(=O)CSc2nc3ccccc3n2C)ccc1O | 1 | -2 | -2 | 1 | 99*
O=C(Nc1ccc(O)cc1)C1CCCO1 (stereo not drawn) | 3 | -4 | 0 | 0 | 99*
O=C(O)C1OC(Oc2c(-c3ccc(O)c(O)c3)oc3cc(O)cc(O)c3c2=O)C(O)C(O)C1O (stereo not drawn) | . | . | . | . | 99*
NC(=O)Nn1c(CCC(=O)O)ccc1-c1ccc(Cl)cc1 | -4 | 2 | -11 | -2 | 53
CSc1ccc(CNc2ncc(-c3cccc([N+](=O)[O-])c3)n2C)cc1 | 13 | 1 | . | 0 | 98*
CCc1ccc(OCC(=O)N2CCc3ccccc32)cc1 | 2 | 0 | 38* | -1 | 1
Cc1oc(-c2ccc(Cl)cc2)nc1CS(=O)CC(=O)NCc1ccco1 (stereo not drawn) | -6 | -2 | -1 | -3 | 99*
CCOC(=O)Cc1csc(SCC(=O)N2CCN(c3ccc(OC)cc3)CC2)n1 | 3 | . | 1 | -2 | 87*
O=C(O)[C@H]1CCCN1C(=O)c1ccccc1N1C(=O)[C@@H]2Cc3c([nH]c4ccccc34)C(c3cccc(Cl)c3)N2C1=O (stereo partly drawn) | -7 | -8 | -3 | -1 | .
CCOc1ccc(/C=N/Nc2nc(=O)[nH]nc2C)cc1OC | 8 | 10 | 0 | -2 | 0
O=C(COc1ccccc1)NNc1c2ccccc2nc2ccccc12 | 11 | -4 | . | 1 | 98*
Cc1ccc(-c2nc(C)sc2CC(=O)Nc2nnc(C)s2)cc1 | -10 | 7 | -1 | 0 | 98*
Cc1ccc(CN2CC(C(=O)Nc3ccc(F)c([N+](=O)[O-])c3)CC2=O)cc1 (stereo not drawn) | 2 | 5 | -5 | -2 | -9
O=C1CCCCC/C1=N/Nc1ccc(OCc2ccccc2)cc1 | -2 | -2 | . | -1 | 99*
CCOC(=O)c1c(C)oc2c1c(C=NCCO)c(O)c1ccccc12 | 4 | 53* | 2 | 1 | .
CC(=O)c1ccc(OCC(=O)OCC(=O)NCc2ccco2)cc1 | -1 | 7 | -17 | -1 | 3
COc1ccc(NC(=O)CCCOc2ccc(Cl)c(C)c2)cc1S(=O)(=O)N1CCOCC1 | -2 | -6 | 1 | -3 | -8
CC(=O)Nc1ccc(NC(=O)Oc2ccccc2)cc1 | 3 | -2 | -7 | -1 | .
Cc1ccsc1/C=C1\SC(N2CC(C)OC(C)C2)=NC1=O (stereo not drawn) | 0 | 9 | -5 | -1 | 100*
CCOC(=O)Cn1ccc(NC(=O)COc2ccc(F)cc2)n1 | -1 | 2 | -1 | -3 | -4
SMILES | Dyrk1A ADPGlo | Rtt109 HAT inh | CAL PDZ FP-1 | CAL PDZ FP-2 | ALR inh
O=c1cc(/C=C/c2c(F)cccc2Cl)[nH]c2ccccc12 | -1 | -6 | -6 | -4 | 6
CC(C)CCOC(=O)/C(=C/c1ccco1)NC(=O)/C=C/c1ccccc1 | 2 | 11 | -2 | 16 | 90*
CC(C)(C)OC(=O)NN=C(c1ccc(O)cc1)c1ccc(O)cc1 | 0 | 0 | -3 | -3 | 82*
COc1ccc(N2CCN(C(C)C(=O)N(C)Cc3ccccc3)CC2)cc1 (stereo not drawn) | 3 | ? | -4 | -3 | 96*
O=C(NCc1ccc(Cl)cc1)c1cccc(NC2=NC3CS(=O)(=O)CC3S2)c1 (stereo not drawn) | -2 | -4 | -3 | -1 | -11
COC(=O)C(CC(C)C)NC(=O)c1cccs1 (stereo not drawn) | . | 0 | -5 | 1 | -3
COc1cccc(C2c3[nH]c4ccccc4c3C[C@H]3C(=O)N(c4ccccc4C(=O)N4CCC[C@H]4C(=O)O)C(=O)N23)c1 (stereo partly drawn) | -2 | -8 | 5 | 0 | 98*
Cc1c2c(nc3ccccc13)CC(C)(C)CC2=O | -10 | -20 | -2 | -3 | 94*
